Data on 26 molecules can be found in ChEMBL document CHEMBL1127463, “Heteroaryl-fused 2-phenylisothiazolone inhibitors of cartilage breakdown” (J Med Chem, 1994).

For orientation: IC50 means the concentration needed to halve the response being measured. The term inhibition denotes the share of the control response that was lost under treatment.

The species entered for the first test is Bos taurus. Kind of test: In vitro inhibition of human recombinant IL-1-beta-induced breakdown of bovine cartilage in a cartilage organ culture assay. It counts as functional.
Details: not given
An outline of the steps: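 Bovine nasal septum cartilage discs (1 mm × 8 mm, cut in eighths) cultured in DMEM + 5% FCS with antibiotics, ± rh IL-1β 500 ng/mL ± drug (DMSO ≤1%) for 40 h at 37 °C. Released GAG measured by 1,9-dimethylmethylene blue against chondroitin sulfate standard, µg/mg wet weight. Eight replicates per group; dose response gives IC50 (µM).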
For `COc1ccc2cc([C@H](C)C(=O)O)ccc2c1` [NAPROXEN], the IC50 was above 30 µM.

For the molecule `COc1ccc2c(c1)c(CC(=O)O)c(C)n2C(=O)c1ccc(Cl)cc1` [INDOMETHACIN], the IC50 is above 30 µM.

`COC(=O)c1ccccc1-n1sc2ncccc2c1=O`: the IC50 was found to be 25 µM.

For `CN(C)[C@@H]1C(O)=C(C(N)=O)C(=O)[C@@]2(O)C(O)=C3C(=O)c4c(O)cccc4[C@@](C)(O)[C@H]3C[C@@H]12` [TETRACYCLINE], the IC50 is above 30 µM.

For the molecule `O=C1CCN(c2ccccc2)N1` [PHENIDONE], the IC50 is above 30 µM.

Take `COC(=O)c1cccc(OC)c1-n1sc2ncccc2c1=O`: the IC50 amounted to 8 µM.

Regarding `O=c1c2cccnc2sn1-c1ccc(Cl)cc1`, the IC50 stood at 8.5 µM.

For the molecule `O=c1c2cccnc2sn1-c1ccc(F)cc1`, the IC50 amounted to 12 µM.

For the next test, the species on record is Bos taurus. Nature of the test: Tested in vitro at 30 uM for its ability to inhibit the human recombinant IL-1-beta-induced breakdown of bovine cartilage in a cartilage organ culture assay. Conditions: Cartilage tissue. Format: functional. An outline of the steps:
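Cartilage organ culture screen at a single 30 µM concentration. Bovine nasal septum explants in DMEM/5% FCS with rh IL-1β 500 ng/mL, 40 h, 37 °C, 95% air/5% CO2. Proteoglycan breakdown read as GAG release by dimethylmethylene blue; 35SO4 uptake over a further 2 h used for viability. Eight replicates; percent inhibition.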
On to `COC(=O)c1cccc(-n2sc3ncccc3c2=O)c1`, for which the inhibition came to 35%.

In the case of `CS(=O)(=O)Nc1ccc(-n2sc3ncccc3c2=O)cc1`, the inhibition is 28%.

Consider `O=c1c2ccnc(Cl)c2sn1-c1ccccc1`, for which the inhibition is 38%.

Consider `O=c1c2cccnc2sn1-c1ccccn1`, for which the inhibition was 23%.

With `O=c1c2cccnc2sn1-c1cccc([N+](=O)[O-])c1`, the inhibition came to 37%.

For the molecule `COc1nc(OC)c2sn(-c3ccc(C(F)(F)F)cc3)c(=O)c2n1`, the inhibition worked out at 39%.

As to `COc1ccc(-n2sc3c(OC)nc(OC)nc3c2=O)cc1`, the inhibition is 50%.

Take `Nc1cccc(-n2sc3ncccc3c2=O)c1`: the inhibition is 34%.

Turning to `COc1cc2c(=O)n(-c3ccccc3)sc2c(OC)n1`, the inhibition stood at 39%.

Take `COc1ccc(-n2sc3c(OC)nccc3c2=O)cc1`: the inhibition is 20%.

`COc1nc(OC)c2sn(-c3ccccc3)c(=O)c2n1`: the inhibition is 40%.

With `N#Cc1ccc(-n2sc3ncccc3c2=O)cc1`, the inhibition stood at 40%.

As for `COc1ccc(-n2sc3c(O)nc(O)nc3c2=O)cc1`, the inhibition is 49%.

`O=c1c2cccnc2sn1-c1ccc(C(F)(F)F)cc1`: the inhibition turned out to be 17%.

As to `COc1cccc(OC)c1-n1sc2ncccc2c1=O`, the inhibition worked out at 40%.

Take `O=c1c2cccnc2sn1-c1ccccc1Cl`: the inhibition worked out at 0%.

The target in a further test is Stromelysin-1 (Homo sapiens) (UniProt P08254). Nature of the test: Tested for inhibition of stromelysin using [3H]transferrin, following pre-incubation with prostromelysin for 0 hr prior to activation by plasmin. As to conditions: concentration not given here.
Chain of Stromelysin-1 (Homo sapiens) (P08254 whole entry, looked up): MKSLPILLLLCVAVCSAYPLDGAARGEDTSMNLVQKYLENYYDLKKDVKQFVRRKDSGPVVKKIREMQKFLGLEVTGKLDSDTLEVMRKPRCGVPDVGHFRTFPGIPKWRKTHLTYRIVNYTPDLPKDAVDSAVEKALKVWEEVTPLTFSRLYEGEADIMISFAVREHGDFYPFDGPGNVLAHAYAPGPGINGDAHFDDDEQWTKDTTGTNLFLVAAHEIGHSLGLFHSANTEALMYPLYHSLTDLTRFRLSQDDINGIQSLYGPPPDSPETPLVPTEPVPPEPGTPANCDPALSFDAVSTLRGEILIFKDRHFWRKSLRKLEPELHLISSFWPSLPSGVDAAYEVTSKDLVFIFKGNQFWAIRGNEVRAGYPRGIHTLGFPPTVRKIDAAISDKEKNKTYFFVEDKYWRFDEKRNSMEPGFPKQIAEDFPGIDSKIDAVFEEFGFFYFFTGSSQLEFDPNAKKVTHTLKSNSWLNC
For `COc1ccc(OC)c(-n2sc3ncccc3c2=O)c1`, the inhibition amounted to 51%.

`COc1ccc(-n2sc3ncccc3c2=O)c(OC)c1` gave an inhibition of 45%.

The target is the same in the next test. Nature of the test: Tested for inhibition of stromelysin using [3H]transferrin, following pre-incubation with prostromelysin for 3 hr prior to activation by plasmin. Conditions: concentration not given here.
`COc1ccc(OC)c(-n2sc3ncccc3c2=O)c1` gave an inhibition of 68%.

The molecule `COc1ccc(-n2sc3ncccc3c2=O)c(OC)c1` showed an inhibition of 65%.
